Results reported in ChEMBL document CHEMBL1135766, “Synthesis of conformationally constrained analogues of linezolid: structure-activity relationship (SAR) studies on selected novel tricyclic oxazolidinones” (2002).
Converted amounts (≈) assume the structure as drawn.

What was measured:
Staphylococcus aureus [1] = experiment: In vitro antibacterial activity against methicillin resistant Staphylococcus aureus ATCC 33591 (S. a. 019); type: functional
How it was run: (§1)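 Broth microdilution MIC per NCCLS guidelines in Mueller Hinton medium. Doubling dilutions from 256 to 1 μg/mL, inoculum (1–5) × 10⁵ CFU/mL, incubated overnight in ambient air at 35 °C. MIC is the lowest concentration giving complete growth inhibition. Linezolid and vancomycin served as controls.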

Enterococcus faecalis [2] = experiment: In vitro antibacterial activity against Enterococcus faecalis ATCC 29212 (E. f. 153) vancomycin sensitive; type: functional
How it was run: (§2)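 Broth microdilution per NCCLS guidelines in Mueller Hinton medium. Doubling dilutions 256–1 μg/mL; inoculum (1–5) × 10⁵ CFU/mL; plates incubated overnight at 35 °C in ambient air. MIC read as the lowest concentration giving complete growth inhibition. Linezolid and vancomycin served as controls.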

Enterococcus faecium = experiment: In vitro antibacterial activity against Enterococcus faecium ATCC 12202 (E.fm 154) vancomycin resistant; type: functional, enterococcus fecium; how it was run: as §1
Enterococcus faecalis [3] = experiment: In vitro antibacterial activity against Enterococcus faecalis ATCC 29212 (E. f. 034) vancomycin sensitive; type: functional; how it was run: as §1
Staphylococcus aureus [4] = experiment: In vitro antibacterial activity against Staphylococcus aureus ATCC 29213 (S. a. 035); type: functional; how it was run: as §2
Staphylococcus aureus [5] = experiment: In vitro antibacterial activity against Staphylococcus aureus ATCC 49951 (S. a. 213); type: functional; how it was run: as §1
Enterococcus faecalis [6] = experiment: In vitro antibacterial activity against Enterococcus faecalis NCTC 12201 (E. f. 153) vancomycin resistant; type: functional; how it was run: as §1
Mus musculus [7] = experiment: In vivo antibacterial activity in a murine systemic infection model; type: functional
How it was run: (§3)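 Female Swiss Albino mice (22–25 g, n = 6) were infected intraperitoneally with 0.5 mL S. aureus ATCC 29213. The inoculum was grown 2–3 h at 35 °C in BHI broth and adjusted to 100 × LD50 in 5% hog gastric mucin. Compound was suspended in 0.25% carboxymethyl cellulose and given orally 1 and 6 h post-infection; controls received saline. Cumulative mortality was scored over 48 h, and ED50 was derived by linear regression.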

Mus musculus [8] = experiment: In vivo antibacterial activity in a murine systemic infection model (95%confidence limits); type: functional; how it was run: as §3

| Compound | MIC (Staphylococcus aureus [1]) [µg/mL] | MIC (Enterococcus faecalis [2]) [µg/mL] | MIC (Enterococcus faecium) [µg/mL] | MIC (Enterococcus faecalis [3]) [µg/mL] | MIC (Staphylococcus aureus [4]) [µg/mL] | MIC (Staphylococcus aureus [5]) [µg/mL] | MIC (Enterococcus faecalis [6]) [µg/mL] | ED50 (Mus musculus [7]) [mg/kg] | ED50 (Mus musculus [8]) [mg/kg] |
| --- | --- | --- | --- | --- | --- | --- | --- | --- | --- |
| O=C(CCl)NC[C@H]1CN(c2cc(F)c3c(c2)OC[C@@H]2CCCN32)C(=O)O1 | 1 (≈ 2.61 µM) | 2 (≈ 5.21 µM) | 2 (≈ 5.21 µM) | 2 (≈ 5.21 µM) | 1 (≈ 2.61 µM) |  |  |  |  |
| C/N=C(\S)NC[C@H]1CN(c2cc(F)c3c(c2)OC[C@@H]2CCCN32)C(=O)O1 | 2 (≈ 5.26 µM) |  | 4 (≈ 10.5 µM) | 2 (≈ 5.26 µM) | 4 (≈ 10.5 µM) | 4 (≈ 10.5 µM) | 4 (≈ 10.5 µM) |  |  |
| C=CC(=O)NC[C@H]1CN(c2cc(F)c3c(c2)OC[C@@H]2CCCN32)C(=O)O1 | 4 (≈ 11.1 µM) |  | 4 (≈ 11.1 µM) | 4 (≈ 11.1 µM) | 4 (≈ 11.1 µM) | 4 (≈ 11.1 µM) | 4 (≈ 11.1 µM) | 30 |  |
| O=CNC[C@H]1CN(c2ccc3c(c2)OC[C@@H]2CCCN32)C(=O)O1 | 4 (≈ 12.6 µM) |  | 16 (≈ 50.4 µM) | 16 (≈ 50.4 µM) | 8 (≈ 25.2 µM) |  | 16 (≈ 50.4 µM) |  |  |
| CC(=O)NC[C@H]1CN(c2ccc3c(c2)OC[C@@H]2CCCN32)C(=O)O1 | 4 (≈ 12.1 µM) |  | 16 (≈ 48.3 µM) | 16 (≈ 48.3 µM) | 8 (≈ 24.1 µM) | 4 (≈ 12.1 µM) | 16 (≈ 48.3 µM) |  |  |
| CC(C)C(=O)NC[C@H]1CN(c2cc(F)c3c(c2)OC[C@@H]2CCCN32)C(=O)O1 | 8 (≈ 21.2 µM) |  | 16 (≈ 42.4 µM) | 16 (≈ 42.4 µM) | 8 (≈ 21.2 µM) | 8 (≈ 21.2 µM) | 16 (≈ 42.4 µM) |  |  |
| CCC(=O)NC[C@H]1CN(c2cc(F)c3c(c2)OC[C@@H]2CCCN32)C(=O)O1 | 2 (≈ 5.5 µM) |  | 8 (≈ 22 µM) | 4 (≈ 11 µM) | 4 (≈ 11 µM) | 4 (≈ 11 µM) | 8 (≈ 22 µM) | 16 |  |
| CCCCC(=O)NC[C@H]1CN(c2cc(F)c3c(c2)OC[C@@H]2CCCN32)C(=O)O1 | 8 (≈ 20.4 µM) |  | 32 (≈ 81.7 µM) | 16 (≈ 40.9 µM) | 16 (≈ 40.9 µM) | 16 (≈ 40.9 µM) | 16 (≈ 40.9 µM) |  |  |
| CCOC(=O)NC[C@H]1CN(c2cc(F)c3c(c2)OC[C@@H]2CCCN32)C(=O)O1 | 8 (≈ 21.1 µM) |  | 8 (≈ 21.1 µM) | 8 (≈ 21.1 µM) | 8 (≈ 21.1 µM) | 8 (≈ 21.1 µM) | 8 (≈ 21.1 µM) |  |  |
| CC/C(S)=N\C[C@H]1CN(c2cc(F)c3c(c2)OC[C@@H]2CCCN32)C(=O)O1 | 0.5 (≈ 1.32 µM) |  | 0.5 (≈ 1.32 µM) | 0.5 (≈ 1.32 µM) | 1 (≈ 2.64 µM) | 0.5 (≈ 1.32 µM) | 0.5 (≈ 1.32 µM) | 30 |  |
| COC(=O)NC[C@H]1CN(c2cc(F)c3c(c2)OC[C@@H]2CCCN32)C(=O)O1 | 2 (≈ 5.47 µM) |  | 2 (≈ 5.47 µM) | 2 (≈ 5.47 µM) | 2 (≈ 5.47 µM) | 2 (≈ 5.47 µM) | 2 (≈ 5.47 µM) | 3.3 |  |
| CCCCO/C(S)=N\C[C@H]1CN(c2cc(F)c3c(c2)OC[C@@H]2CCCN32)C(=O)O1 | > 32 | > 32 | > 32 | > 32 | > 32 | > 32 |  |  |  |
| O=C1O[C@@H](C/N=C(/S)N2CCOCC2)CN1c1cc(F)c2c(c1)OC[C@@H]1CCCN21 | 16 (≈ 36.7 µM) |  | 16 (≈ 36.7 µM) | 16 (≈ 36.7 µM) | 16 (≈ 36.7 µM) | 16 (≈ 36.7 µM) | 16 (≈ 36.7 µM) |  |  |
| CCO/C(S)=N\C[C@H]1CN(c2cc(F)c3c(c2)OC[C@@H]2CCCN32)C(=O)O1 | 1 (≈ 2.53 µM) | 2 (≈ 5.06 µM) | 2 (≈ 5.06 µM) | 2 (≈ 5.06 µM) | 2 (≈ 5.06 µM) | 2 (≈ 5.06 µM) |  |  |  |
| CCCCCC(=O)NC[C@H]1CN(c2cc(F)c3c(c2)OC[C@@H]2CCCN32)C(=O)O1 | 16 (≈ 39.5 µM) |  | 32 (≈ 78.9 µM) | 32 (≈ 78.9 µM) | 32 (≈ 78.9 µM) | 32 (≈ 78.9 µM) | 32 (≈ 78.9 µM) |  |  |
| CO/C(S)=N\C[C@H]1CN(c2cc(F)c3c(c2)OC[C@@H]2CCCN32)C(=O)O1 | 0.5 (≈ 1.31 µM) | 0.5 (≈ 1.31 µM) | 0.5 (≈ 1.31 µM) | 0.5 (≈ 1.31 µM) | 1 (≈ 2.62 µM) | 1 (≈ 2.62 µM) |  |  | 4.85 |
| N=C(S)NC[C@H]1CN(c2cc(F)c3c(c2)OC[C@@H]2CCCN32)C(=O)O1 | 0.5 (≈ 1.36 µM) |  | 1 (≈ 2.73 µM) | 1 (≈ 2.73 µM) | 0.5 (≈ 1.36 µM) | 0.5 (≈ 1.36 µM) | 1 (≈ 2.73 µM) |  |  |
| CCCC(=O)NC[C@H]1CN(c2cc(F)c3c(c2)OC[C@@H]2CCCN32)C(=O)O1 | 4 (≈ 10.6 µM) |  | 4 (≈ 10.6 µM) | 4 (≈ 10.6 µM) | 4 (≈ 10.6 µM) | 4 (≈ 10.6 µM) | 4 (≈ 10.6 µM) |  |  |
